Experimental data from ChEMBL document CHEMBL1153571, “New imidazo[1,2-a]quinoxaline derivatives: synthesis and in vitro activity against human melanoma” (Eur J Med Chem, 2009).

Test system: A-375
Experiment: Cytotoxicity against human A375 cells after 96 hrs by MTT assay
Format: functional, cell-based
Conditions: A-375, 96 h
Outline: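 A375 human melanoma cells (ATCC) in RPMI-1640 with 10% heat-inactivated FBS, 2 mM L-glutamine, penicillin/streptomycin/amphotericin B, 37 °C, 5% CO2. Plated at 5000 cells/well, attached overnight. Compounds added in 1% DMSO/medium over a log dilution range and left for 96 h. MTT then added for 4 h at 37 °C. Formazan dissolved in isopropanol/1 M HCl (96/4), read at 570 nm. Survival expressed as % of vehicle control, IC50 taken from sigmoidal curves. At least three experiments in triplicate.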

Row | Structure (SMILES) | IC50
1 | CCOP(=O)(OCC)C(C)NC(=O)N(CCCl)N=O (configuration not stated) [FOTEMUSTINE] | 173000 nM
2 | CNc1nc2ccccc2n2c(-c3ccc(OC)cc3)cnc12 | 370 nM
3 | CNc1nc2ccccc2n2c(-c3cccc(Br)c3)cnc12 | 650 nM
4 | CCOc1cccc(-c2cnc3c(NC)nc4ccccc4n23)c1 | 300 nM
5 | CNc1nc2ccccc2n2c(-c3cccc(OC)c3)cnc12 | 200 nM
6 | CNc1nc2ccccc2n2c(-c3ccccc3OC)cnc12 | 122000 nM
7 | CNc1nc2ccccc2n2c(CCc3ccccc3)cnc12 | 1570 nM
8 | CNc1nc2ccccc2n2c(-c3ccoc3)cnc12 | 74100 nM
9 | CNc1nc2ccccc2n2c(-c3cccc([N+](=O)[O-])c3)cnc12 | 40000 nM
10 | CNc1nc2ccccc2n2c(-c3cccc(F)c3)cnc12 | 24900 nM
11 | CNc1nc2ccccc2n2c(-c3cccc(Cl)c3)cnc12 | 1780 nM
12 | CNc1nc2ccccc2n2c(-c3cccc(C#N)c3)cnc12 | 27000 nM
13 | CC(C)Cn1cnc2c(N)nc3ccccc3c21 [IMIQUIMOD] | 70300 nM
14 | CNc1nc2ccccc2n2c(-c3cccc(C(=O)O)c3)cnc12 | 3470 nM
15 | CNc1nc2ccccc2n2c(-c3ccccc3)cnc12 | 2190 nM
16 | CNc1nc2ccccc2n2c(-c3cccc(C(F)(F)F)c3)cnc12 | 1280 nM
17 | CNc1nc2ccccc2n2c(-c3cccc(O)c3)cnc12 | 560 nM
